In ChEMBL document CHEMBL1147823, “Conformationally constrained analogues of diacylglycerol. 26. Exploring the chemical space surrounding the C1 domain of protein kinase C with DAG-lactones containing aryl groups at the sn-1 and sn-2 positions” (J Med Chem, 2006):

biological target: Protein kinase C alpha type (Homo sapiens, UniProt P17252); test: Displacement of [20-3H]PDBU from recombinant PKCalpha in presence of phosphatidylserine
In short: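 Competition binding with recombinant single-isozyme PKC-α as the target enzyme. Each ligand's ability to displace bound [20-³H]phorbol 12,13-dibutyrate was measured in the presence of phosphatidylserine. Ki values were derived from the competition, and both E- and Z-isomers were assayed.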

SMILES	Ki
COc1ccc(C(=O)OCC2(CO)C/C(=C\CC(C(C)C)C(C)C)C(=O)O2)cc1 (stereo unspecified)	0.036 µM
CC(C)C(C/C=C1\CC(CO)(COC(=O)c2ccc(O)cc2)OC1=O)C(C)C (stereo unspecified)	2.4 µM
CC(C)C(C/C=C1\CC(CO)(COC(=O)c2ccccc2)OC1=O)C(C)C (stereo unspecified)	0.028 µM
CC(C)C(C/C=C1/CC(CO)(COC(=O)c2ccccc2O)OC1=O)C(C)C (stereo unspecified)	0.03 µM
COc1ccc(/C=C2\CC(CO)(COC(=O)CC(C(C)C)C(C)C)OC2=O)cc1 (stereo unspecified)	0.007 µM
CC(C)C(C/C=C1/CC(CO)(COC(=O)c2cccc(O)c2)OC1=O)C(C)C (stereo unspecified)	0.406 µM
CC(C)C(C/C=C1\CC(CO)(COC(=O)c2cccc(O)c2)OC1=O)C(C)C (stereo unspecified)	0.67 µM
CC(C)C(C/C=C1\CC(CO)(COC(=O)C2CCCCC2)OC1=O)C(C)C (stereo unspecified)	0.01 µM
COc1cccc(C(=O)OCC2(CO)C/C(=C/CC(C(C)C)C(C)C)C(=O)O2)c1 (stereo unspecified)	0.024 µM
CC(C)C(CC(=O)OCC1(CO)C/C(=C\c2ccccc2)C(=O)O1)C(C)C (stereo unspecified)	0.012 µM
CCCCCCCC/C=C1/CC(CO)(COC(=O)Cc2ccccc2)OC1=O (stereo unspecified)	0.045 µM
CCCCCCCCC/C=C1\CC(CO)(COC(=O)C2CCCCC2)OC1=O (stereo unspecified)	0.009 µM
COc1ccc(C(=O)OCC2(CO)C/C(=C/CC(C(C)C)C(C)C)C(=O)O2)cc1 (stereo unspecified)	0.018 µM
CCCCCC/C=C1/CC(CO)(COC(=O)CCCc2ccccc2)OC1=O (stereo unspecified)	0.017 µM
CC(C)C(CC(=O)OCC1(CO)C/C(=C\Cc2ccccc2)C(=O)O1)C(C)C (stereo unspecified)	0.014 µM
COc1ccccc1/C=C1\CC(CO)(COC(=O)CC(C(C)C)C(C)C)OC1=O (stereo unspecified)	0.016 µM
CC(C)C(CC(=O)OCC1(CO)C/C(=C\c2cccc(O)c2)C(=O)O1)C(C)C (stereo unspecified)	0.017 µM
CCCCCCC/C=C1\CC(CO)(COC(=O)CCc2ccccc2)OC1=O (stereo unspecified)	0.018 µM

SMILES	Ki
COc1cccc(C(=O)OCC2(CO)C/C(=C\CC(C(C)C)C(C)C)C(=O)O2)c1 (stereo unspecified)	0.039 µM
CC(C)C(CC(=O)OCC1(CO)C/C(=C\c2ccc(O)cc2)C(=O)O1)C(C)C (stereo unspecified)	0.019 µM
CCCCCCC/C=C1/CC(CO)(COC(=O)CCc2ccccc2)OC1=O (stereo unspecified)	0.014 µM
CCCCCCCCC/C=C1/CC(CO)(COC(=O)c2ccccc2)OC1=O (stereo unspecified)	0.009 µM
CC(C)C(C/C=C1\CC(CO)(COC(=O)c2ccccc2O)OC1=O)C(C)C (stereo unspecified)	0.067 µM
CCCCCCCCC/C=C1\CC(CO)(COC(=O)c2ccccc2)OC1=O (stereo unspecified)	0.014 µM
COc1ccccc1C(=O)OCC1(CO)C/C(=C\CC(C(C)C)C(C)C)C(=O)O1 (stereo unspecified)	0.073 µM
CC(C)C(CC(=O)OCC1(CO)C/C(=C\CCc2ccccc2)C(=O)O1)C(C)C (stereo unspecified)	0.009 µM
CCCCCC/C=C1\CC(CO)(COC(=O)CCCc2ccccc2)OC1=O (stereo unspecified)	0.027 µM
CC(C)C(C/C=C1/CC(CO)(COC(=O)C2CCCCC2)OC1=O)C(C)C (stereo unspecified)	0.008 µM
CCCCCCCC/C=C1\CC(CO)(COC(=O)Cc2ccccc2)OC1=O (stereo unspecified)	0.044 µM
CC(C)C(CC(=O)OCC1(CO)C/C(=C\c2ccccc2O)C(=O)O1)C(C)C (stereo unspecified)	0.022 µM
CC(C)C(C/C=C1/CC(CO)(COC(=O)c2ccccc2)OC1=O)C(C)C (stereo unspecified)	0.016 µM
COc1cccc(/C=C2\CC(CO)(COC(=O)CC(C(C)C)C(C)C)OC2=O)c1 (stereo unspecified)	0.012 µM
COc1ccccc1C(=O)OCC1(CO)C/C(=C/CC(C(C)C)C(C)C)C(=O)O1 (stereo unspecified)	0.023 µM
CCCCCCCCC/C=C1/CC(CO)(COC(=O)C2CCCCC2)OC1=O (stereo unspecified)	0.005 µM
CC(C)C(C/C=C1/CC(CO)(COC(=O)c2ccc(O)cc2)OC1=O)C(C)C (stereo unspecified)	0.983 µM

biological target: T1, Protein kinase C delta type (Homo sapiens, UniProt Q05655); test: Binding affinity to PKCdeltaC1b in presence of phospholipid
Target sequence in this assay (Q05655 whole entry): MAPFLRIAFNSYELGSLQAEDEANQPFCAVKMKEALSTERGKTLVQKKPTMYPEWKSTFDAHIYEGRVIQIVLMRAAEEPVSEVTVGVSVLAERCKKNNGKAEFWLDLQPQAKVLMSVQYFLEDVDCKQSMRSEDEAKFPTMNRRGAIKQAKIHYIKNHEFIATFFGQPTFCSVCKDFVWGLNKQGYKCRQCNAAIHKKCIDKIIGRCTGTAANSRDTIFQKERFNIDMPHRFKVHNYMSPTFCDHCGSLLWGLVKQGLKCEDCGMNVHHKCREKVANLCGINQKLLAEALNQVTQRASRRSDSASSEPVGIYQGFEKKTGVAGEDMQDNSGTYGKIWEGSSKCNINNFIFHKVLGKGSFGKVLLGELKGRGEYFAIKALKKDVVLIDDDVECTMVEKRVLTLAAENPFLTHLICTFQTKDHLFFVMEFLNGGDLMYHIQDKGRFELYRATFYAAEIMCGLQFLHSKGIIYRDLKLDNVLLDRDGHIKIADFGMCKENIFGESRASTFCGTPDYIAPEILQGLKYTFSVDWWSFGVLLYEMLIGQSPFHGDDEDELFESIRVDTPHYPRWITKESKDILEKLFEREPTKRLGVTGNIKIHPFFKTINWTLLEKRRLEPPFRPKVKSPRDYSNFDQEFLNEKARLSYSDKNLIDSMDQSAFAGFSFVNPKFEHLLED

SMILES	Ki
CC(C)C(C/C=C1\CC(CO)(COC(=O)c2ccc(O)cc2)OC1=O)C(C)C (stereo unspecified)	0.98 µM
CC(C)C(CC(=O)OCC1(CO)C/C(=C\c2ccc(O)cc2)C(=O)O1)C(C)C (stereo unspecified)	0.0014 µM

biological target: T1, Protein kinase C delta type; test: Binding affinity to PKCdeltaC1b in absence of phospholipid
Target sequence in this assay (Q05655 whole entry): as above

SMILES	Ki
CC(C)C(C/C=C1\CC(CO)(COC(=O)c2ccc(O)cc2)OC1=O)C(C)C (stereo unspecified)	16.9 µM
CC(C)C(CC(=O)OCC1(CO)C/C(=C\c2ccc(O)cc2)C(=O)O1)C(C)C (stereo unspecified)	0.17 µM

biological target: T1, Protein kinase C delta type; test: Ratio of binding affinity to PKCdeltaC1b in presence to absence of phospholipid
Target sequence in this assay (Q05655 whole entry, looked up): as the sequence (Q05655 whole entry) above

SMILES	Ratio Ki
CC(C)C(C/C=C1\CC(CO)(COC(=O)c2ccc(O)cc2)OC1=O)C(C)C (stereo unspecified)	17
CC(C)C(CC(=O)OCC1(CO)C/C(=C\c2ccc(O)cc2)C(=O)O1)C(C)C (stereo unspecified)	121
